Results taken from ChEMBL document CHEMBL1122831, “Synthesis and structure-activity relationships of novel arylfluoroquinolone antibacterial agents” (1985).
Converted amounts (≈) assume the structure as drawn.

Columns and labels:
Format in all cases: functional
Escherichia coli [1] = test: Minimum inhibition concentration in vitro determined against Escherichia coli juhl
Outline: (§1)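 Agar dilution on brain-heart infusion (BHI) agar with twofold dilutions from a 2000 µg/mL stock, giving final test concentrations of 200-0.005 µg/mL. Organisms were grown overnight in BHI broth at 36 °C, and about 10⁴ organisms were inoculated per plate. Plates were incubated 18 h at 36 °C. MIC was the lowest concentration with no visible growth.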

Klebsiella aerogenes = test: Minimum inhibition concentration in vitro determined against Enterobacteri aerogenes ATCC 13048; outline: as §1
Klebsiella pneumoniae = test: Minimum inhibition concentration in vitro determined against Klebsiella pneumoniae 8045; outline: as §1
Pseudomonas aeruginosa [2] = test: Minimum inhibition concentration in vitro determined against Pseudomona aeruginosa 5007; outline: as §1
Pseudomonas aeruginosa [3] = test: Minimum inhibition concentration in vitro determined against Pseudomona aeruginosa K799/WT; outline: as §1
[4] = system: Staphylococcus epidermidis; test: Minimum inhibition concentration in vitro determined against Staphylococcus epidermidis 3519; outline: as §1
Staphylococcus aureus [5] = test: Minimum inhibition concentration in vitro determined against Staphylococcus aureus ATCC 6538P; outline: as §1
Streptococcus pyogenes = test: Minimum inhibition concentration in vitro determined against Streptococcus pyogenes 930; outline: as §1
Staphylococcus aureus [6] = test: Minimum inhibition concentration in vitro determined against Staphylococcus aureus CMX 686B; outline: as §1
Enterococcus faecium [7] = test: Minimum inhibition concentration in vitro determined against Streptococcus faecium ATCC 8043; outline: as §1
Acinetobacter = test: Minimum inhibition concentration in vitro determined against Acinetobacter sp CMX669; outline: as §1
Enterococcus faecium [8] = test: 0 Minimum inhibition concentration was determined against Streptococcus faecium ATCC 8043 (in vitro); outline: as §1
Escherichia coli [9] = test: Compound was evaluated for inhibitory activity against Escherichia coli Juhl (in vivo); settings: in the assay text read “in vitro” for “in vivo”
Mus musculus [10] = test: In vivo inhibitory activity against Escherichia coli Juhl after peroral administration in mice; settings: po
Outline: (§2)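 Female CF-1 mice (~20 g) were infected ip with 0.5 mL of an 18-h BHI culture of E. coli Juhl in 5% hog gastric mucin at 100× LD50. The LD50 had been set beforehand by 10-fold dilutions and Reed-Muench. Compound in water or dilute NaOH was given sc or po, split equally at 1 and 5 h post-infection. Groups of 10 mice got ≥3 doses, with 10 untreated controls. ED50 was calculated from day-6 cumulative mortality by trimmed Logit.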

Mus musculus [11] = test: In vivio inhibitory activity against Escherichia coli Juhl after subcutaneous administration in mice; settings: sc; outline: as §2
Mus musculus [12] = test: In vivo inhibitory activity of teh compound against Escherichia coli Juhl after peroral administration in mice; settings: po; outline: as §2
[13] = Escherichia coli, read-out: MIC

Structure (SMILES)	MIC (Escherichia coli [1]; [13]) [mg/L]	MIC (Klebsiella aerogenes) [mg/L]	MIC (Klebsiella pneumoniae) [mg/L]	MIC (Pseudomonas aeruginosa [2]) [mg/L]	MIC (Pseudomonas aeruginosa [3]) [mg/L]	MIC [4] [mg/L]	MIC (Staphylococcus aureus [5]) [mg/L]	MIC (Streptococcus pyogenes) [mg/L]	MIC (Staphylococcus aureus [6]) [mg/L]	MIC (Enterococcus faecium [7]) [mg/L]	MIC (Acinetobacter) [mg/L]	MIC (Enterococcus faecium [8]) [mg/L]	MIC (Escherichia coli [9]) [mg/L]	ED50 (Mus musculus [10]) [mg/kg]	ED50 (Mus musculus [11]) [mg/kg]	MIC (Escherichia coli [1]) [mg/L]	ED50 (Mus musculus [12]) [mg/kg]
Cc1ccc(-n2cc(C(=O)O)c(=O)c3cc(F)c(N4CCN(C)CC4)cc32)cc1	1.56 (≈ 3.95 µM)	3.1 (≈ 7.84 µM)	0.78 (≈ 1.97 µM)	12.5 (≈ 31.6 µM)	12.5 (≈ 31.6 µM)	3.1 (≈ 7.84 µM)	1.56 (≈ 3.95 µM)	12.5 (≈ 31.6 µM)	1.56 (≈ 3.95 µM)	50 (≈ 126 µM)	1.56 (≈ 3.95 µM)						
CN1CCN(c2cc3c(cc2F)c(=O)c(C(=O)O)cn3-c2ccc3c(c2)OCO3)CC1	0.78 (≈ 1.83 µM)	0.78 (≈ 1.83 µM)	0.2 (≈ 0.47 µM)	6.2 (≈ 14.6 µM)	6.2 (≈ 14.6 µM)	1.56 (≈ 3.67 µM)	0.78 (≈ 1.83 µM)	12.5 (≈ 29.4 µM)	0.78 (≈ 1.83 µM)		0.78 (≈ 1.83 µM)	50 (≈ 118 µM)					
O=C(O)c1cn(-c2ccc(F)cc2)c2cc(N3CCOCC3)c(F)cc2c1=O	0.39 (≈ 1.01 µM)	0.78 (≈ 2.02 µM)	0.39 (≈ 1.01 µM)	3.1 (≈ 8.02 µM)	3.1 (≈ 8.02 µM)	0.2 (≈ 0.518 µM)	0.1 (≈ 0.259 µM)	1.56 (≈ 4.04 µM)	0.1 (≈ 0.259 µM)	1.56 (≈ 4.04 µM)	0.78 (≈ 2.02 µM)						
Cc1ccccc1-n1cc(C(=O)O)c(=O)c2cc(F)c(N3CCN(C)CC3)cc21	1.56 (≈ 3.95 µM)	3.1 (≈ 7.84 µM)	1.56 (≈ 3.95 µM)	25 (≈ 63.2 µM)	12.5 (≈ 31.6 µM)	3.1 (≈ 7.84 µM)	3.1 (≈ 7.84 µM)	50 (≈ 126 µM)	3.1 (≈ 7.84 µM)	50 (≈ 126 µM)	1.56 (≈ 3.95 µM)						
CNC1CCN(c2cc3c(cc2F)c(=O)c(C(=O)O)cn3-c2ccc(F)cc2)C1 (configuration not stated)	3.1 (≈ 7.76 µM)	3.1 (≈ 7.76 µM)	0.78 (≈ 1.95 µM)	50 (≈ 125 µM)	50 (≈ 125 µM)	6.2 (≈ 15.5 µM)	3.1 (≈ 7.76 µM)	12.5 (≈ 31.3 µM)	3.1 (≈ 7.76 µM)	25 (≈ 62.6 µM)	6.2 (≈ 15.5 µM)						
CN(C)C1CCN(c2cc3c(cc2F)c(=O)c(C(=O)O)cn3-c2ccc(F)cc2)CC1	0.39 (≈ 0.912 µM)	0.78 (≈ 1.82 µM)	0.39 (≈ 0.912 µM)	3.1 (≈ 7.25 µM)	3.1 (≈ 7.25 µM)	0.78 (≈ 1.82 µM)	0.39 (≈ 0.912 µM)	1.56 (≈ 3.65 µM)	0.39 (≈ 0.912 µM)	3.1 (≈ 7.25 µM)	0.78 (≈ 1.82 µM)						
CC(C)N(C)c1cc2c(cc1F)c(=O)c(C(=O)O)cn2-c1ccc(F)cc1	6.2 (≈ 16.7 µM)	6.2 (≈ 16.7 µM)	3.1 (≈ 8.33 µM)	100 (≈ 269 µM)	50 (≈ 134 µM)	1.56 (≈ 4.19 µM)	0.78 (≈ 2.09 µM)	12.5 (≈ 33.6 µM)	0.78 (≈ 2.09 µM)	12.5 (≈ 33.6 µM)	12.5 (≈ 33.6 µM)						
CN1CCN(c2cc3c(cc2F)c(=O)c(C(=O)O)cn3-c2ccc(F)cc2)CC1 [DIFLOXACIN]	0.2 (≈ 0.501 µM)	0.78 (≈ 1.95 µM)	0.1 (≈ 0.25 µM)	1.56 (≈ 3.91 µM)	1.56 (≈ 3.91 µM)	0.39 (≈ 0.976 µM)	0.2 (≈ 0.501 µM)	1.56 (≈ 3.91 µM)	0.2 (≈ 0.501 µM)	1.56 (≈ 3.91 µM)	0.2 (≈ 0.501 µM)		0.2 (≈ 0.501 µM)	3.1	1.6		
CCn1cc(C(=O)O)c(=O)c2cc(F)c(N3CCNCC3)cc21 [NORFLOXACIN]	0.1 (≈ 0.313 µM)	0.2 (≈ 0.626 µM)	0.1 (≈ 0.313 µM)	0.39 (≈ 1.22 µM)	0.39 (≈ 1.22 µM)	1.56 (≈ 4.89 µM)	0.78 (≈ 2.44 µM)	3.1 (≈ 9.71 µM)	0.78 (≈ 2.44 µM)	0.78 (≈ 2.44 µM)	6.2 (≈ 19.4 µM)			15.1	0.6	0.1 (≈ 0.313 µM)	

Continued, in another order:

MIC (Escherichia coli [1]; [13]) [mg/L]	MIC (Klebsiella aerogenes) [mg/L]	MIC (Klebsiella pneumoniae) [mg/L]	MIC (Pseudomonas aeruginosa [2]) [mg/L]	MIC (Pseudomonas aeruginosa [3]) [mg/L]	MIC [4] [mg/L]	MIC (Staphylococcus aureus [5]) [mg/L]	MIC (Streptococcus pyogenes) [mg/L]	MIC (Staphylococcus aureus [6]) [mg/L]	MIC (Enterococcus faecium [7]) [mg/L]	MIC (Acinetobacter) [mg/L]	MIC (Enterococcus faecium [8]) [mg/L]	MIC (Escherichia coli [9]) [mg/L]	Structure (SMILES)	ED50 (Mus musculus [10]) [mg/kg]	ED50 (Mus musculus [11]) [mg/kg]	MIC (Escherichia coli [1]) [mg/L]	ED50 (Mus musculus [12]) [mg/kg]
0.2 (≈ 0.518 µM)	0.78 (≈ 2.02 µM)	0.2 (≈ 0.518 µM)	3.1 (≈ 8.02 µM)	3.1 (≈ 8.02 µM)	0.2 (≈ 0.518 µM)	< 0.1	1.56 (≈ 4.04 µM)	< 0.1	1.56 (≈ 4.04 µM)	0.39 (≈ 1.01 µM)			O=C(O)c1cn(-c2ccc(F)cc2)c2cc(N3CCC(O)C3)c(F)cc2c1=O (configuration not stated)				
0.2 (≈ 0.501 µM)	0.39 (≈ 0.976 µM)	0.1 (≈ 0.25 µM)	1.56 (≈ 3.91 µM)	3.1 (≈ 7.76 µM)	1.56 (≈ 3.91 µM)	0.78 (≈ 1.95 µM)	6.2 (≈ 15.5 µM)	0.78 (≈ 1.95 µM)	12.5 (≈ 31.3 µM)	1.56 (≈ 3.91 µM)			O=C(O)c1cn(-c2ccc(F)cc2)c2cc(N3CCCNCC3)c(F)cc2c1=O				
0.02 (≈ 0.0519 µM)	0.05 (≈ 0.13 µM)	0.02 (≈ 0.0519 µM)	0.2 (≈ 0.519 µM)	0.2 (≈ 0.519 µM)	0.05 (≈ 0.13 µM)	0.05 (≈ 0.13 µM)	0.1 (≈ 0.259 µM)	0.05 (≈ 0.13 µM)	0.78 (≈ 2.02 µM)	0.2 (≈ 0.519 µM)			NC1CCN(c2cc3c(cc2F)c(=O)c(C(=O)O)cn3-c2ccc(F)cc2)C1 (configuration not stated)				
0.05 (≈ 0.13 µM)	0.2 (≈ 0.519 µM)	0.02 (≈ 0.0519 µM)	0.39 (≈ 1.01 µM)	0.39 (≈ 1.01 µM)	0.39 (≈ 1.01 µM)	0.2 (≈ 0.519 µM)	0.78 (≈ 2.02 µM)	0.2 (≈ 0.519 µM)	1.56 (≈ 4.05 µM)	0.2 (≈ 0.519 µM)		0.05 (≈ 0.13 µM)	O=C(O)c1cn(-c2ccc(F)cc2)c2cc(N3CCNCC3)c(F)cc2c1=O [SARAFLOXACIN]		0.6		4.3
